Results taken from ChEMBL document CHEMBL1833790, “N-(2-{3-[3,5-bis(trifluoromethyl)phenyl]ureido}ethyl)-glycyrrhetinamide (6b): a novel anticancer glycyrrhetinic acid derivative that targets the proteasome and displays anti-kinase activity” (J Med Chem, 2011).
Calls of active or inactive are those of the source. The rule behind the calls is not given here.

What was measured:
[1] = molecular target: T1, Peroxisome proliferator-activated receptor gamma (Homo sapiens) (UniProt P37231); assay: Inhibition of PPARgamma activity in human U373 cells at 30 uM after 6 hrs by spectrophotometric analysis relative to control; type: cell-based; conditions: U-373MG ATCC
T1 sequence (whole entry): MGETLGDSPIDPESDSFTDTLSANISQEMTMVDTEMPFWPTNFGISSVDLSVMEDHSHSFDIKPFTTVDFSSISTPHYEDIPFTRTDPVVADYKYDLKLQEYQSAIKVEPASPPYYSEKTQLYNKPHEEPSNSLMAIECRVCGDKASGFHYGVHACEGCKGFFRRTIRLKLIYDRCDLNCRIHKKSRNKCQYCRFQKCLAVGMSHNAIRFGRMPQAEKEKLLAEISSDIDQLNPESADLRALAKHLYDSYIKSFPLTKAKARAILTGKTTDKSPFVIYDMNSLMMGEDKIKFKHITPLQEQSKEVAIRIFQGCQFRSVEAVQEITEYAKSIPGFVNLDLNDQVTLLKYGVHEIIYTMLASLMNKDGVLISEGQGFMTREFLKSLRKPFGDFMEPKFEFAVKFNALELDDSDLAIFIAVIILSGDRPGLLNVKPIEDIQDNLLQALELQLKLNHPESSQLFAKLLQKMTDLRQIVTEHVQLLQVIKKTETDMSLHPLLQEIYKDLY
Method in brief: (§1)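 Human U373 glioblastoma cells exposed to compound for 6 h, then detached with trypsin. Nuclear extracts prepared by hypotonic lysis with Nonidet P-40 and extraction buffer with protease inhibitor, clarified at 14 000 g, 4 °C. Extracts bound overnight at 4 °C in a PPAR-γ transcription factor ELISA kit, with primary antibody then HRP anti-rabbit. Absorbance read at 450 nm; triplicates, mean ± SD versus control.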

[2] = tested on: U-373MG ATCC; assay: Activation of chymotrypsin-like activity of 20S proteasome in human U373 cells at 30 uM after 2 days by bioluminescence assay; type: cell-based
Method in brief: (§2)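 Chymotrypsin-like site, substrate Suc-LLVY-Glo. U373 cells were seeded at 5000 cells/mL for 48 h and exposed two days. After a PBS wash and 0.025% digitonin permeabilisation, Proteasome-Glo reagent was added. Bioluminescence was read after 10 min dark incubation. Triplicates, normalised by a concurrent MTT viability assay run in identical conditions.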

[3] = tested on: U-373MG ATCC; assay: Inhibition of trypsin-like activity of 20S proteasome in human U373 cells at 30 uM after 2 days by bioluminescence assay; type: cell-based
Method in brief: (§3)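 U373 GBM cells seeded at 5000 cells/mL and grown 48 h, then treated for two days. Cells washed in PBS and permeabilised with 0.025% digitonin. Proteasome-Glo reagent added with Suc-LLVY-Glo (chymotrypsin-like), Z-LRR-Glo (trypsin-like) or Z-nLPnLD-Glo (caspase-like) substrate. Luminescence read after 10 min in the dark and normalised to a parallel MTT viability assay; triplicates. MG-132 at 0.5 μM used as reference.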

[4] = tested on: U-373MG ATCC; assay: Activation of caspase-like activity of 20S proteasome in human U373 cells at 30 uM after 2 days by bioluminescence assay; type: cell-based
Method in brief: (§4)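 Caspase-like site, substrate Z-nLPnLD-Glo. U373 cells were plated at 5000 cells/mL for 48 h, then treated two days. Cells were PBS-washed and permeabilised with 0.025% digitonin before Proteasome-Glo reagent was added. Luminescence was read after 10 min in the dark. Triplicates, normalised to a parallel MTT viability assay under identical conditions.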

[5] = Chemical stability of the compound in MEM cell culture medium after 7 days by HPLC analysis; type: physicochemical; conditions: read-out: Stability
Method in brief: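 Compound incubated in MEM culture medium at 37 °C for 7 days, then analysed by HPLC on RX-C8 (5 μm) column with MeOH–water 90:10 (0.1% TFA), diode-array detection. Expressed as % of incubated compound recovered.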

[6] = tested on: A549; assay: Growth inhibition in apoptosis-resistant human A549 after 3 days by MTT assay; type: functional; conditions: A549, 72 h
Method in brief: (§5)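 Cells grown in RPMI with 10% heat-inactivated FCS, 4 mM glutamine, gentamicin and penicillin–streptomycin. Drug exposure 3 days, growth read by MTT colorimetric assay. Nine concentrations from 0.01 to 100 μM in semilog steps, six replicates each; IC50 derived per cell line.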

[7] = tested on: SK-MEL-28; assay: Growth inhibition in apoptosis-resistant human SK-MEL-28 after 3 days by MTT assay; type: functional; conditions: SK-MEL-28, 72 h; method in brief: as §5
[8] = tested on: T98G; assay: Growth inhibition in apoptosis-resistant human T98G after 3 days by MTT assay; type: functional; conditions: 72 h; method in brief: as §5
[9] = Growth inhibition in apoptosis-resistant human U373 after 3 days by MTT assay; type: functional, U-373MG ATCC; conditions: U373 MG, 72 h; method in brief: as §5
[10] = tested on: Hs 683; assay: Growth inhibition in apoptosis-sensitive human Hs683 after 3 days by MTT assay; type: functional; conditions: Hs 683, 72 h; method in brief: as §5
[11] = tested on: PC-3; assay: Growth inhibition in apoptosis-sensitive human PC3 after 3 days by MTT assay; type: functional; conditions: PC-3, 72 h; method in brief: as §5
[12] = tested on: MCF7; assay: Growth inhibition in apoptosis-sensitive human MCF7 after 3 days by MTT assay; type: functional; conditions: MCF7, 72 h; method in brief: as §5
[13] = tested on: B16-F10; assay: Growth inhibition in mouse B16F10 after 3 days by MTT assay; type: functional; conditions: B16-F10, 72 h; method in brief: as §5
[14] = molecular target: T1, Peroxisome proliferator-activated receptor gamma (Homo sapiens); assay: Inhibition of PPARgamma activity in human U373 cells at 60 uM after 6 hrs by spectrophotometric analysis relative to control; type: cell-based; conditions: U-373MG ATCC; method in brief: as §1
[15] = tested on: U-373MG ATCC; assay: Inhibition of trypsin-like activity of 20S proteasome in human U373 cells at 60 uM after 2 days by bioluminescence assay; type: cell-based; method in brief: as §3
[16] = tested on: U-373MG ATCC; assay: Activation of chymotrypsin-like activity of human proteasome in U373 at 60 uM after 2 days by bioluminescence assay; type: cell-based; method in brief: as §2
[17] = tested on: U-373MG ATCC; assay: Activation of caspase-like activity of 20S proteasome in human U373 cells at 60 uM after 2 days by bioluminescence assay; type: cell-based; method in brief: as §4
[18] = molecular target: T1, Peroxisome proliferator-activated receptor gamma (Homo sapiens); assay: Inhibition of PPARgamma activity in human U373 cells at 25 uM after 6 hrs by spectrophotometric analysis relative to control; type: cell-based; conditions: U-373MG ATCC; method in brief: as §1
[19] = tested on: U-373MG ATCC; assay: Activation of chymotrypsin-like activity of 20S proteasome in human U373 cells at 25 uM after 2 days by bioluminescence assay; type: cell-based; method in brief: as §2
[20] = tested on: U-373MG ATCC; assay: Inhibition of trypsin-like activity of 20S proteasome in human U373 cells at 25 uM after 2 days by bioluminescence assay; type: cell-based; method in brief: as §3
[21] = tested on: U-373MG ATCC; assay: Activation of caspase-like activity of 20S proteasome in human U373 cells at 25 uM after 2 days by bioluminescence assay; type: cell-based; method in brief: as §4
[22] = molecular target: T1, Peroxisome proliferator-activated receptor gamma (Homo sapiens); assay: Inhibition of PPARgamma activity in human U373 cells at 70 uM after 6 hrs by spectrophotometric analysis relative to control; type: cell-based; conditions: U-373MG ATCC; method in brief: as §1
[23] = tested on: U-373MG ATCC; assay: Activation of chymotrypsin-like activity of 20S proteasome in human U373 cells at 70 uM after 2 days by bioluminescence assay; type: cell-based; method in brief: as §2
[24] = tested on: U-373MG ATCC; assay: Inhibition of trypsin-like activity of 20S proteasome in human U373 cells at 70 uM after 2 days by bioluminescence assay; type: cell-based; method in brief: as §3
[25] = tested on: U-373MG ATCC; assay: Activation of caspase-like activity of 20S proteasome in human U373 cells at 70 uM after 2 days by bioluminescence assay; type: cell-based; method in brief: as §4
[26] = molecular target: T1, Peroxisome proliferator-activated receptor gamma (Homo sapiens); assay: Inhibition of PPARgamma activity in human U373 cells at 80 uM after 6 hrs by spectrophotometric analysis relative to control; type: cell-based; conditions: U-373MG ATCC; method in brief: as §1
[27] = tested on: U-373MG ATCC; assay: Activation of chymotrypsin-like activity of 20S proteasome in human U373 cells at 80 uM after 2 days by bioluminescence assay; type: cell-based; method in brief: as §2
[28] = tested on: U-373MG ATCC; assay: Inhibition of trypsin-like activity of 20S proteasome in human U373 cells at 80 uM after 2 days by bioluminescence assay; type: cell-based; method in brief: as §3
[29] = tested on: U-373MG ATCC; assay: Activation of caspase-like activity of 20S proteasome in human U373 cells at 80 uM after 2 days by bioluminescence assay; type: cell-based; method in brief: as §4

Row | Compound | remaining at 168 h [5] [%] | GI50 [6] [µM] | GI50 [7] [µM] | GI50 [8] [µM] | GI50 [9] [µM] | GI50 [10] [µM] | GI50 [11] [µM] | GI50 [12] [µM] | GI50 [13] [µM] | other results
1 | COC(=O)[C@@]1(C)CC[C@]2(C)CC[C@]3(C)C(=CC(=O)[C@@H]4[C@@]5(C)C=C(I)C(=O)C(C)(C)[C@@H]5CC[C@]43C)[C@@H]2C1 | 89 | 42 | 32 | 6 | 42 | 48 | 36 | 28 | 23 | inhibition [1]: Active; Activity [2]: Active; inhibition [3]: Active; Activity [4]: Active
2 | COc1ccc(CCNC(=O)[C@@]2(C)CC[C@]3(C)CC[C@]4(C)C(=CC(=O)[C@@H]5[C@@]6(C)CC[C@H](O)C(C)(C)[C@@H]6CC[C@]54C)[C@@H]3C2)cc1OC | 86 | 52 | > 100 | 91 | 43 | 59 | 34 | 34 | 37 | inhibition [14]: Active; inhibition [15]: Active; Activity [16]: Active; Activity [17]: Active
3 | CC1(C)[C@@H](O)CC[C@]2(C)[C@H]3C(=O)C=C4[C@@H]5C[C@@](C)(C(=O)NCCNC(=S)Nc6ccccc6)CC[C@]5(C)CC[C@@]4(C)[C@]3(C)CC[C@@H]12 | 94 | 31 | 38 | 25 | 29 | 8 | 9 | 30 | 34 | inhibition [18]: Active; Activity [19]: Active; inhibition [20]: Active; Activity [21]: Active
4 | COc1ccc2[nH]cc(CCNC(=O)[C@@]3(C)CC[C@]4(C)CC[C@]5(C)C(=CC(=O)[C@@H]6[C@@]7(C)CC[C@H](O)C(C)(C)[C@@H]7CC[C@]65C)[C@@H]4C3)c2c1 | 94 | 40 | > 100 | > 100 | 75 | 57 | 43 | 38 | 31 | inhibition [22]: Active; Activity [23]: Active; inhibition [24]: Active; Activity [25]: Active
5 | COc1ccc(CCNC(=O)[C@@]2(C)CC[C@]3(C)CC[C@]4(C)C(=CC(=O)[C@@H]5[C@@]6(C)CCC(=O)C(C)(C)[C@@H]6CC[C@]54C)[C@@H]3C2)cc1 | 93 | > 100 | > 100 | > 100 | 69 | 91 | 52 | 56 | 49 | inhibition [26]: Active; Activity [27]: Active; inhibition [28]: Active; Activity [29]: Active
